Assay results as given in ChEMBL document CHEMBL2040818, “Synthesis and in vitro evaluation of novel tetrazole embedded 1,3,5-trisubstituted pyrazoline derivatives as Entamoeba histolytica growth inhibitors” (Eur J Med Chem, 2012).

How the values were obtained:
Entamoeba histolytica = assay: Antiamoebic activity against Entamoeba histolytica HM1:IMSS after 72 hrs by microdilution method; assay type: functional, organism-based; conditions: HM-1:IMSS
HepG2 = assay: Cytotoxicity against human HepG2 cells after 48 hrs by MTT assay; conditions: HepG2, 48 h
[1] = Selectivity index, ratio of IC50 for human HepG2 cells to IC50 for Entamoeba histolytica HM1:IMSS
[2] = Cytotoxicity against human HepG2 cells assessed as cell viability at 50 to 100 uM after 48 hrs by MTT assay
in vitro [3] = conditions: human, HepG2 cells
in vitro [4] = conditions: human, HepG2 cells; remark: listed apart in the source
[5] = Cytotoxicity against human HepG2 cells assessed as cell viability at 100 uM after 48 hrs by MTT assay; assay type: cell-based; conditions: read-out: Activity
Summary of the method: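 HepG2 grown in DMEM, 10% heat-inactivated FBS, antibiotics, 37 °C, 5% CO2; 1.2 × 10^4 cells/well pre-grown 48 h, then exposed to compounds (3.13–100 µM; DMSO stocks diluted in medium) for 48 h at 37 °C; MTT read-out at 570 nm, reference 655 nm; viability as % of untreated control; triplicate, repeated thrice.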

SMILES	IC50 (Entamoeba histolytica) [µM]	IC50 (HepG2) [µM]	Ratio IC50 [1]	viability at 48 h, 100 µM [2] [%]	viability at 48 h, 3.13 µM (in vitro [3]) [%]	viability at 48 h, 25 µM (in vitro [4]) [%]	viability at 48 h, 100 µM [5] [%]
O=C(/C=C/c1ccc([N+](=O)[O-])cc1)c1ccccc1	6.02	64.7	10.74	40	95	72	
Cc1ccc(C(=O)/C=C/c2ccc(Cl)cc2)cc1	5.22	74.2	14.21	40	95	72	
Cc1ccc(C(=O)/C=C/c2ccc([N+](=O)[O-])cc2)cc1	5.08	85.6	16.85	40	95	72	
O=C(/C=C/c1ccc([N+](=O)[O-])cc1)c1ccc(Cl)cc1	6.18	40.2	6.5	40	95	72	
O=C(/C=C/c1ccccc1)c1ccc(Cl)cc1	6.96	94.7	13.6	40	95	72	
COc1ccc(/C=C/C(=O)c2ccc(Cl)cc2)cc1	5.1	97.2	19.05	40	95	72	
Cc1ccc(/C=C/C(=O)c2ccccc2)cc1	4.38						
Cc1ccc(/C=C/C(=O)c2ccc(Cl)cc2)cc1	5.32	92.6	17.4	40	95	72	
Cc1ccc(C(=O)/C=C/c2ccccc2)cc1	4.83	> 100	>20.7	40	95	72	
O=C(/C=C/c1ccc(Cl)cc1)c1ccc(Cl)cc1 [4',4-DICHLOROCHALCONE]	5.86	82.8	14.13	40	95	72	
Cc1ccc(/C=C/C(=O)c2ccc(C)cc2)cc1 [4,4'-DIMETHYLCHALCONE]	4.19	> 100		40	95	72	
O=C(/C=C/c1ccc(Cl)cc1)c1ccccc1 [4-CHLORO CHALCONE]	7.32	97.2	13.27	40	95	72	
Cc1ncc([N+](=O)[O-])n1CCO [METRONIDAZOLE]		> 100	>55.55		95		

The next lines start with results.

IC50 (Entamoeba histolytica) [µM]	SMILES	IC50 (HepG2) [µM]	Ratio IC50 [1]	viability at 48 h, 100 µM [2] [%]	viability at 48 h, 3.13 µM (in vitro [3]) [%]	viability at 48 h, 25 µM (in vitro [4]) [%]	viability at 48 h, 100 µM [5] [%]
5.32	COc1ccc(-c2nnnn2CC(=O)N2N=C(c3ccccc3)CC2c2ccccc2)cc1 (configuration not stated)	85.3	16.03	40	95	72	
3.02	COc1ccc(-c2nnnn2CC(=O)N2N=C(c3ccccc3)CC2c2ccc(Cl)cc2)cc1 (configuration not stated)	80.4	26.62	40	95	72	
1.28	COc1ccc(-c2nnnn2CC(=O)N2N=C(c3ccccc3)CC2c2ccc(C)cc2)cc1 (configuration not stated)	> 100	>78.12				≥ 68
1.16	COc1ccc(-c2nnnn2CC(=O)N2N=C(c3ccccc3)CC2c2ccc(OC)cc2)cc1 (configuration not stated)	> 100	>86.2				≥ 68
3.68	COc1ccc(-c2nnnn2CC(=O)N2N=C(c3ccccc3)CC2c2ccc([N+](=O)[O-])cc2)cc1 (configuration not stated)	79.8	21.68	40	95	72	
3.15	COc1ccc(-c2nnnn2CC(=O)N2N=C(c3ccc(Cl)cc3)CC2c2ccccc2)cc1 (configuration not stated)	90.6	28.76	40	95	72	
4.65	COc1ccc(-c2nnnn2CC(=O)N2N=C(c3ccc(Cl)cc3)CC2c2ccc(Cl)cc2)cc1 (configuration not stated)	80.3	17.26	40	95	72	
2.96	COc1ccc(-c2nnnn2CC(=O)N2N=C(c3ccc(Cl)cc3)CC2c2ccc(C)cc2)cc1 (configuration not stated)	92.6	31.28	40	95	72	
2.63	COc1ccc(-c2nnnn2CC(=O)N2N=C(c3ccc(Cl)cc3)CC2c2ccc(OC)cc2)cc1 (configuration not stated)	> 100	>38.02	40	95	72	
4.89	COc1ccc(-c2nnnn2CC(=O)N2N=C(c3ccc(Cl)cc3)CC2c2ccc([N+](=O)[O-])cc2)cc1 (configuration not stated)	86.5	17.68	40	95	72	
1.2	COc1ccc(-c2nnnn2CC(=O)N2N=C(c3ccc(C)cc3)CC2c2ccccc2)cc1 (configuration not stated)	> 100	>83.33				≥ 68
2.84	COc1ccc(-c2nnnn2CC(=O)N2N=C(c3ccc(C)cc3)CC2c2ccc(Cl)cc2)cc1 (configuration not stated)	98	34.5	40	95	72	
0.86	COc1ccc(-c2nnnn2CC(=O)N2N=C(c3ccc(C)cc3)CC2c2ccc(C)cc2)cc1 (configuration not stated)	> 100	>116.27				≥ 68
1.08	COc1ccc(-c2nnnn2CC(=O)N2N=C(c3ccc(C)cc3)CC2c2ccc(OC)cc2)cc1 (configuration not stated)	> 100	>92.59				≥ 68
2.63	COc1ccc(-c2nnnn2CC(=O)N2N=C(c3ccc(C)cc3)CC2c2ccc([N+](=O)[O-])cc2)cc1 (configuration not stated)	> 100	>38.02	40	95	72	
4.76	COc1ccc(/C=C/C(=O)c2ccc(C)cc2)cc1	> 100	>21.01	40	95	72	
5.93	COc1ccc(/C=C/C(=O)c2ccccc2)cc1 [4-METHOXY CHALCONE]	> 100	>16.86	40	95	72	
12.9	O=C(/C=C/c1ccccc1)c1ccccc1 [CHALCONE]	> 100	>7.78	40	95	72	
